{"source": "ChEMBL document CHEMBL1135255", "about": "“Design, synthesis and bioactivity evaluation of tribactam beta lactamase inhibitors” (Bioorg Med Chem Lett, 2002)"}
{"target": "T1, Beta-lactamase 1 (Bacillus cereus) (UniProt P00809)", "T1 sequence (whole entry)": "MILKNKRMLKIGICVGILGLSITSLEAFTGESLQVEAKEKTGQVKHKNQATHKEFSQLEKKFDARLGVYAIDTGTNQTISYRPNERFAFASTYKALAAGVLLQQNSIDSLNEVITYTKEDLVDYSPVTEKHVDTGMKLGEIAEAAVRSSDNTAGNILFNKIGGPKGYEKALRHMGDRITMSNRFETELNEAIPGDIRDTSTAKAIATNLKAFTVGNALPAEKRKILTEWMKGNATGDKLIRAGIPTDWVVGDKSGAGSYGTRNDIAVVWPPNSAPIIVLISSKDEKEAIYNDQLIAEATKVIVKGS", "experiment": "Inhibitory activity at beta-lactamase I from Bacillus cereus expressed as percent inhibition of beta-lactam hydrolysis at a concentration of 100.0 umol/L; The inhibitory activity at lower concentrations was not determined", "conditions": "not given", "how_it_was_run": "(§1)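 B. cereus beta-lactamase I was preincubated with inhibitor (range 1–100) for 20 min at 25 °C in microtitre plates. Chromogenic substrate nitrocefin was then added, followed by a further 60 min incubation. Hydrolysis was monitored spectrophotometrically at 490 nm, and the reduction in nitrocefin hydrolysis was expressed as % enzyme inhibition.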", "units": {"inhibition": "%"}}
{"smiles": "C/C=C1/C(=O)N2C(C(=O)O)=C3CCSCC3[C@H]12", "note": "(some centres undefined)", "inhibition": 38}
{"smiles": "C[C@@H](O)[C@H]1C(=O)N2C(C(=O)O)=C3CCCCC3[C@H]12", "note": "(some centres undefined)", "inhibition": 5}
{"smiles": "C[C@@H](O)[C@H]1C(=O)N2C(C(=O)O)=C3CCCCC3[C@@H]12", "note": "(some centres undefined)", "inhibition": 3}
{"smiles": "C/C=C1/C(=O)N2C(C(=O)[O-])=C3CCCCC3[C@H]12.[Na+]", "note": "(some centres undefined)", "inhibition": 23}
{"target": "T1, Beta-lactamase 1 (Bacillus cereus)", "experiment": "Inhibitory activity at beta-lactamase I from Bacillus cereus expressed as percent inhibition of beta-lactam hydrolysis at a concentration of 1.0 umol/L", "conditions": "not given", "how_it_was_run": "as §1", "units": {"inhibition": "%"}}
{"smiles": "C/C=C1/C(=O)N2C(C(=O)O)=C3CCCCC3[C@@H]12", "note": "(some centres undefined)", "inhibition": -1}
{"smiles": "O=C(O)[C@H]1/C(=C/CO)O[C@@H]2CC(=O)N21", "inhibition": 9}
{"smiles": "CC1(C)[C@H](C(=O)O)N2C(=O)C[C@H]2S1(=O)=O", "inhibition": 2}
{"smiles": "C/C=C1/C(=O)N2C(C(=O)O)=C3CCSCC3[C@@H]12", "note": "(some centres undefined)", "inhibition": 6}
{"target": "T1, Beta-lactamase 1 (Bacillus cereus)", "experiment": "Inhibitory activity at beta-lactamase I from Bacillus cereus expressed as percent inhibition of beta-lactam hydrolysis at a concentration of 10.0 umol/L", "conditions": "not given", "how_it_was_run": "as §1", "units": {"inhibition": "%"}}
{"smiles": "C/C=C1/C(=O)N2C(C(=O)O)=C3CCCCC3[C@@H]12", "note": "(some centres undefined)", "inhibition": 14}
{"smiles": "O=C(O)[C@H]1/C(=C/CO)O[C@@H]2CC(=O)N21", "inhibition": 33}
{"smiles": "CC1(C)[C@H](C(=O)O)N2C(=O)C[C@H]2S1(=O)=O", "inhibition": 40}
{"smiles": "C/C=C1/C(=O)N2C(C(=O)O)=C3CCSCC3[C@@H]12", "note": "(some centres undefined)", "inhibition": 19}
{"target": "T1, Beta-lactamase 1 (Bacillus cereus)", "experiment": "Inhibitory activity at beta-lactamase I from Bacillus cereus expressed as percent inhibition of beta-lactam hydrolysis at a concentration of 100.0 umol/L", "conditions": "not given", "how_it_was_run": "as §1", "units": {"inhibition": "%"}}
{"smiles": "C/C=C1/C(=O)N2C(C(=O)O)=C3CCCCC3[C@@H]12", "note": "(some centres undefined)", "inhibition": 61}
{"smiles": "O=C(O)[C@H]1/C(=C/CO)O[C@@H]2CC(=O)N21", "inhibition": 78}
{"smiles": "CC1(C)[C@H](C(=O)O)N2C(=O)C[C@H]2S1(=O)=O", "inhibition": 77}
{"smiles": "C/C=C1/C(=O)N2C(C(=O)O)=C3CCSCC3[C@@H]12", "note": "(some centres undefined)", "inhibition": 60}
{"target": "Beta-lactamase class C (Enterobacter cloacae, UniProt Q59401)", "sequence (Q59401 whole entry)": "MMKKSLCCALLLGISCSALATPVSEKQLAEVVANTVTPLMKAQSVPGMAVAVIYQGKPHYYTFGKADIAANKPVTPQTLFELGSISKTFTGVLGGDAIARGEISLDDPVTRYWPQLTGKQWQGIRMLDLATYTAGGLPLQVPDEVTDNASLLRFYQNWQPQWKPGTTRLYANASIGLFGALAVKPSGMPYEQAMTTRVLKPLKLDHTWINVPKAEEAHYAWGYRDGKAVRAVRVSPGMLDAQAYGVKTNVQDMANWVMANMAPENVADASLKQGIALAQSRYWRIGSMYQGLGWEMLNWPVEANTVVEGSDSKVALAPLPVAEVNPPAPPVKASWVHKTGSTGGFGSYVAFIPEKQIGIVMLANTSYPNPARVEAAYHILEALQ", "experiment": "The compound was tested for its inhibitory activity towards Class C beta-lactamase from Enterobacter cloacae 908R at 0.8 umol concentration", "format": "single protein", "conditions": "not given", "units": {"IC50": "µM"}}
{"smiles": "C/C=C1/C(=O)N2C(C(=O)O)=C3CCSCC3[C@H]12", "note": "(some centres undefined)", "IC50": 4.2}
{"smiles": "C/C=C1/C(=O)N2C(C(=O)O)=C3CCCCC3[C@@H]12", "note": "(some centres undefined)", "IC50": 3}
{"smiles": "C/C=C1/C(=O)N2C(C(=O)O)=C3CCSCC3[C@@H]12", "note": "(some centres undefined)", "IC50": 5}
{"smiles": "C/C=C1/C(=O)N2C(C(=O)[O-])=C3CCCCC3[C@H]12.[Na+]", "note": "(some centres undefined)", "IC50": 1.8}
{"target": "Beta-lactamase TEM (Escherichia coli, UniProt P62593)", "sequence (P62593 whole entry)": "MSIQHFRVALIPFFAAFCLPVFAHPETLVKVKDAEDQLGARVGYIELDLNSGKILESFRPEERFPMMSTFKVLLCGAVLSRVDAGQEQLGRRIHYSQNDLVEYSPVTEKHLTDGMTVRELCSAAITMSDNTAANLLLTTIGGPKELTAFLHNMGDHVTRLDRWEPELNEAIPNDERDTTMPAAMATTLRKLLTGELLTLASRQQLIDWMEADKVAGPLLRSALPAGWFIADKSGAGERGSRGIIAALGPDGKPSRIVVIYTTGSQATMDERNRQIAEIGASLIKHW", "experiment": "(§2) The compound was tested for its inhibitory activity towards Class A TEM-1 beta-lactamase from Escherichia coli at 0.3 umol", "conditions": "not given", "units": {"IC50": "uM l-1"}}
{"smiles": "C/C=C1/C(=O)N2C(C(=O)[O-])=C3CCCCC3[C@H]12.[Na+]", "note": "(some centres undefined)", "IC50": 120}
{"target": "Beta-lactamase TEM (Escherichia coli, UniProt P62593)", "experiment": "as §2", "conditions": "read-out: IC50", "units": {"IC50": "µM"}}
{"smiles": "C/C=C1/C(=O)N2C(C(=O)O)=C3CCSCC3[C@H]12", "note": "(some centres undefined)", "IC50": 100}
{"smiles": "C/C=C1/C(=O)N2C(C(=O)O)=C3CCCCC3[C@@H]12", "note": "(some centres undefined)", "IC50": 39}
{"smiles": "C/C=C1/C(=O)N2C(C(=O)O)=C3CCSCC3[C@@H]12", "note": "(some centres undefined)", "IC50": 32}
